These results are taken from ChEMBL document CHEMBL3045452, “Behavioral responses of the diamondback moth, Plutella xylostella, to green leaf volatiles of Brassica oleracea subsp. capitata” (2000).

Activity calls are given as the source filed them. The rule behind the calls is not given here.

Test [1] deals with Plutella xylostella. Nature of the test: Induction of response in unmated male Plutella xylostella (diamondback moth) assessed as flying moth level at 10 uL measured after 10 min by wind tunnel bioassays (Rvb hexane = 5%). It is filed as functional. The method in brief: (§1)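 Wind tunnel 240 × 30 × 30 cm. Moths acclimatized in the room ≥3 h beforehand. Filter-paper dispenser (4 × 2 cm) hung 15 cm high, loaded with 10 µL of GLV, synthetic pheromone (Z11-16:Ald/Z11-16:Ac/Z11-16:OH 1:1:0.01), a 1:1 mix, or hexane. Two moths released per replicate and watched 10 min; 20 replicates (40 insects) per treatment. Hexane control run twice daily; one treatment per day, tunnel washed between treatments.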

Test [2] concerns Plutella xylostella. Nature of the test: Induction of response in mated male Plutella xylostella (diamondback moth) assessed as landing moth level at 10 uL in presence of synthetic pheromone measured after 10 min by wind tunnel bioassays (Rvb hexane = 0%). It is filed as functional. Put shortly:
as §1

Test [3] concerns Plutella xylostella. The experiment in a line: Induction of response in mated female Plutella xylostella (diamondback moth) assessed as flying moth level at 10 uL in presence of synthetic pheromone measured after 10 min by wind tunnel bioassays (Rvb hexane = 5%). In kind it is functional. The method in brief:
as §1

Test [4] has as its system Plutella xylostella. The experiment in a line: Induction of response in unmated male Plutella xylostella (diamondback moth) assessed as landing moth level at 10 uL measured after 10 min by wind tunnel bioassays (Rvb hexane = 0%). In kind it is functional. Put shortly:
as §1

Test [5] concerns Plutella xylostella. The experiment in a line: Induction of response in mated female Plutella xylostella (diamondback moth) assessed as landing moth level at 10 uL in presence of synthetic pheromone measured after 10 min by wind tunnel bioassays (Rvb hexane = 0%). In kind it is functional. Put shortly:
as §1

In test [6] the test system is Plutella xylostella. The experiment in a line: Induction of response in unmated female Plutella xylostella (diamondback moth) assessed as flying moth level at 10 uL in presence of synthetic pheromone measured after 10 min by wind tunnel bioassays (Rvb hexane = 5%). In kind it is functional. Put shortly:
as §1

Test [7] concerns Plutella xylostella. The experiment in a line: Induction of response in mated male Plutella xylostella (diamondback moth) assessed as flying moth level at 10 uL in presence of synthetic pheromone measured after 10 min by wind tunnel bioassays (Rvb hexane = 0%). In kind it is functional. Put shortly: as §1
In test [8] the test system is Plutella xylostella. The experiment in a line: Induction of response in unmated male Plutella xylostella (diamondback moth) assessed as landing moth level at 10 uL in presence of synthetic pheromone measured after 10 min by wind tunnel bioassays (Rvb hexane = 0%). In kind it is functional. The method in brief: as §1
Test [9] has as its system Plutella xylostella. Nature of the test: Induction of response in mated female Plutella xylostella (diamondback moth) assessed as landing moth level at 10 uL measured after 10 min by wind tunnel bioassays (Rvb hexane = 0%). It is filed as functional. Put shortly: as §1
The subject of test [10] is Plutella xylostella. The experiment in a line: Induction of response in mated female Plutella xylostella (diamondback moth) assessed as flying moth level at 10 uL measured after 10 min by wind tunnel bioassays (Rvb hexane = 5%). It is filed as functional. The method in brief:
as §1

Test [11] relates to Plutella xylostella. Nature of the test: Induction of response in unmated female Plutella xylostella (diamondback moth) assessed as landing moth level at 10 uL in presence of synthetic pheromone measured after 10 min by wind tunnel bioassays (Rvb hexane = 0%). It is filed as functional. The method in brief: as §1
For test [12], the system named is Plutella xylostella. The experiment in a line: Induction of response in unmated female Plutella xylostella (diamondback moth) assessed as landing moth level at 10 uL measured after 10 min by wind tunnel bioassays (Rvb hexane = 0%). It is filed as functional. The method in brief:
as §1

The test system of test [13] is Plutella xylostella. Nature of the test: Induction of response in unmated male Plutella xylostella (diamondback moth) assessed as flying moth level at 10 uL in presence of synthetic pheromone measured after 10 min by wind tunnel bioassays (Rvb hexane = 5%). In kind it is functional. Put shortly: as §1
For test [14], the system named is Plutella xylostella. Nature of the test: Induction of response in mated male Plutella xylostella (diamondback moth) assessed as landing moth level at 10 uL measured after 10 min by wind tunnel bioassays (Rvb hexane = 0%). It is filed as functional. The method in brief:
as §1

Test [15] has as its system Plutella xylostella. Nature of the test: Induction of response in mated male Plutella xylostella (diamondback moth) assessed as flying moth level at 10 uL measured after 10 min by wind tunnel bioassays (Rvb hexane = 0%). It is filed as functional. Put shortly: as §1
Test [16] has as its system Plutella xylostella. Nature of the test: Induction of response in unmated female Plutella xylostella (diamondback moth) assessed as flying moth level at 10 uL measured after 10 min by wind tunnel bioassays (Rvb hexane = 5%). In kind it is functional. The method in brief: as §1
Test [17] relates to Plutella xylostella. The experiment in a line: Potentiation of synthetic pheromone attractant activity in female Plutella xylostella (diamondback moth) in cabbage field assessed as female moth attraction level using sticky traps baited with compound and synthetic pheromone at 1:1 ratio by field trapping method relative to synthetic pheromone alone. In kind it is functional.

For test [18], the system named is Plutella xylostella. Nature of the test: Potentiation of synthetic pheromone attractant activity in male Plutella xylostella (diamondback moth) in cabbage field assessed as moth capture level using sticky traps baited with compound and synthetic pheromone at 1:1 ratio by field trapping method relative to synthetic pheromone alone. In kind it is functional.
Test [19] relates to Plutella xylostella. The experiment in a line: Potentiation of synthetic pheromone attractant activity in female Plutella xylostella (diamondback moth) in cabbage field assessed as female moth attraction level using sticky traps baited with compound and synthetic pheromone at 1:1 ratio by field trapping method relative to compound alone. In kind it is functional.
Test [20] has as its system Plutella xylostella. The experiment in a line: Attractant activity in male Plutella xylostella (diamondback moth) in cabbage field assessed as moth capture level using sticky traps baited with compound by field trapping method. It is filed as functional, organism-based.

For the molecule `CCC/C=C/C=O`, the Activity with Plutella xylostella [1] was 30%; with Plutella xylostella [2], 25%; in the test on Plutella xylostella [3], 50%; in the test on Plutella xylostella [4], 20%; in the test on Plutella xylostella [5], 50%; in the test on Plutella xylostella [6] it was 25%. The Activity is reported as 25% in the test with Plutella xylostella [7]; 85% in the test with Plutella xylostella [8]; 50% in the test on Plutella xylostella [9]; 55% with Plutella xylostella [10]; 20% with Plutella xylostella [11]; 15% in the test on Plutella xylostella [12]. Further, the Activity in the test on Plutella xylostella [13] was found to be 90%; in the test with Plutella xylostella [14], 15%; in the test with Plutella xylostella [15], 20%; with Plutella xylostella [16] it was 20%.
Regarding `CC/C=C\CCOC(C)=O` [(Z)-hex-3-en-1-yl acetate], the “fold change (FC)” value in the test with Plutella xylostella [17] came out at 6; in the test with Plutella xylostella [19] it was 3. For the same molecule, the Activity in the test on Plutella xylostella [1] is reported as 40%; with Plutella xylostella [2], 35%; in the test on Plutella xylostella [3], 65%; in the test with Plutella xylostella [4], 25%; in the test on Plutella xylostella [5], 60%; in the test on Plutella xylostella [6] it was 25%. The Activity worked out at 35% with Plutella xylostella [7]; 95% in the test on Plutella xylostella [8]; 55% in the test with Plutella xylostella [9]; 20% in the test on Plutella xylostella [18]; 60% in the test with Plutella xylostella [10]; 30% with Plutella xylostella [11]. The Activity is on record as 25% with Plutella xylostella [12]; 100% in the test on Plutella xylostella [13]; 20% with Plutella xylostella [14]; 30% in the test on Plutella xylostella [15]; 20% in the test on Plutella xylostella [16]. For the same molecule, in the test with Plutella xylostella [20], the outcome was inactive.
`CC/C=C\CCO` [CIS-3-HEXENOL]: the Activity with Plutella xylostella [1] worked out at 25%; in the test with Plutella xylostella [2] it was 20%; in the test with Plutella xylostella [3], 40%; in the test with Plutella xylostella [4] it was 15%; in the test on Plutella xylostella [5], 45%; in the test on Plutella xylostella [6], 10%. Besides, the Activity in the test with Plutella xylostella [7] is listed as 15%; in the test with Plutella xylostella [8], 80%; with Plutella xylostella [9] it was 40%; in the test with Plutella xylostella [10] it was 40%; in the test on Plutella xylostella [11] it was 20%; with Plutella xylostella [12], 15%. The Activity turned out to be 85% with Plutella xylostella [13], 10% in the test on Plutella xylostella [14], 0% in the test with Plutella xylostella [15] and 10% in the test with Plutella xylostella [16].
`C=CC(O)CCC` (stereo unspecified): the Activity in the test with Plutella xylostella [1] is on record as 20%; in the test on Plutella xylostella [2], 10%; in the test with Plutella xylostella [3], 35%; with Plutella xylostella [4], 10%; in the test on Plutella xylostella [5], 20%; in the test with Plutella xylostella [6] it was 0%. Also, the Activity with Plutella xylostella [7] is 5%; in the test on Plutella xylostella [8], 60%; in the test with Plutella xylostella [9], 20%; in the test with Plutella xylostella [10] it was 10%; in the test with Plutella xylostella [11], 5%; in the test with Plutella xylostella [12] it was 5%. In addition, the Activity in the test on Plutella xylostella [13] is 65%; in the test on Plutella xylostella [14] it was 5%; with Plutella xylostella [15], 0%; in the test with Plutella xylostella [16] it was 0%.
For the molecule `CCCCCCO` [1-HEXANOL], the Activity with Plutella xylostella [1] amounted to 15%; in the test on Plutella xylostella [2], 10%; in the test on Plutella xylostella [3], 25%; with Plutella xylostella [4], 5%; in the test on Plutella xylostella [5] it was 25%; with Plutella xylostella [6], 5%. The Activity with Plutella xylostella [7] came out at 5%; with Plutella xylostella [8] it was 70%; in the test on Plutella xylostella [9], 20%; in the test with Plutella xylostella [10], 15%; with Plutella xylostella [11] it was 5%; in the test with Plutella xylostella [12], 5%. Further, the Activity in the test on Plutella xylostella [13] was determined as 75%; with Plutella xylostella [14], 5%; in the test with Plutella xylostella [15], 0%; with Plutella xylostella [16], 5%.
In the case of `CCCCCCOC(C)=O` [HEXYL ACETATE], the Activity in the test on Plutella xylostella [1] amounted to 10%; in the test on Plutella xylostella [2], 5%; with Plutella xylostella [3], 20%; in the test on Plutella xylostella [4] it was 5%; with Plutella xylostella [5], 15%; with Plutella xylostella [6], 5%. For the same molecule, the Activity in the test on Plutella xylostella [7] amounted to 0%; in the test with Plutella xylostella [8] it was 55%; in the test with Plutella xylostella [9] it was 10%; with Plutella xylostella [10] it was 5%; with Plutella xylostella [11], 0%; in the test on Plutella xylostella [12] it was 0%. Also, the Activity with Plutella xylostella [13] turned out to be 60%; with Plutella xylostella [14], 5%; in the test on Plutella xylostella [15], 0%; in the test with Plutella xylostella [16], 5%.
Turning to `CCCCCC=O` [HEXANAL], the Activity with Plutella xylostella [1] is 10%; with Plutella xylostella [2] it was 10%; with Plutella xylostella [3] it was 35%; with Plutella xylostella [4], 10%; in the test on Plutella xylostella [5] it was 25%; in the test on Plutella xylostella [6], 10%. In addition, the Activity with Plutella xylostella [7] is on record as 5%; with Plutella xylostella [8], 75%; with Plutella xylostella [9], 25%; in the test on Plutella xylostella [10], 30%; in the test with Plutella xylostella [11], 10%; in the test with Plutella xylostella [12], 5%. Besides, the Activity is given as 80% with Plutella xylostella [13], 10% with Plutella xylostella [14], 5% in the test with Plutella xylostella [15] and 5% with Plutella xylostella [16].
